Measured values: PMC5035150 (Journal of biological inorganic chemistry : JBIC : a …, 2015)
Where two headings read alike, the source gives them in different places.

Experiments:
[1] = test system: KB-3-1 human cervical carcinoma cell line; assay: Cytotoxicity, CellTiter-Glo, monolayer; type: cell-based
In short: (§1)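 Monolayers in DMEM (4.5 g/L glucose, L-glutamine, penicillin/streptomycin, 10% FBS) at 37 °C, 5% CO2. […] Cells at 1000/well grown 24 h, then given test compound (from DMF, DMSO or 3 mM saline stock) as 1:3 serial dilutions in DMEM, DMF at most 0.25% final. After 72 h, CellTiter-Glo luminescence read, in triplicate.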

[2] = test system: cisplatin-resistant KB CP.5 cells; assay: Cytotoxicity, CellTiter-Glo, monolayer; type: cell-based, human
In short: as §1

[3] = test system: cisplatin-resistant KB CP20 cells; assay: Cytotoxicity, CellTiter-Glo, monolayer; type: cell-based, human; conditions: for IC50: read-out: IC50 KB CP20, 72 h; for resistance of CP20 cells: relative to parent KB-3-1 cells, monolayer (Table 1 data)
In short: as §1

[4] = test system: CP20 cells relative to KB-3-1 cells; assay: Cellular accumulation by flow cytometry; type: cell-based, human; conditions: 25 μM, 45 min, normalized to KB-3-1
In short: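 Cells trypsinised (200,000 per tube), washed twice and resuspended in IMDM with 5% FBS containing fluorescent test compound (final 25 μM), then held 45 min at 37 °C. Cells rewashed, resuspended in PBS and kept on ice. FL-1 fluorescence read by flow cytometry (488 nm laser, 10,000 events per sample), normalised to parental KB-3-1 cells.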

Distribution coefficient = conditions: [octanol]:[phosphate-buffered saline, pH 7.2], fluorescence, mean ± SD
[5] = test system: phosphorylation of histone H2A.X in KB-3-1 cells; assay: H2AX immunohistochemical staining; type: cell-based, human; conditions: 24 h treatment
In short: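 KB-3-1 cells (5 × 10^4 per chamber) grown 24 h, then exposed to Pt complexes (5–100 μM) for 24 h. Cells PBS-washed, fixed in 4% paraformaldehyde and blocked 1 h in PBS/5% normal horse serum/0.3% Triton X-100. Stained overnight at 4 °C with Alexa Fluor 647-conjugated anti-phospho-H2A.X (Ser139) rabbit mAb, counterstained with DAPI (2 μg/mL, 1 h), then imaged for γH2A.X foci by confocal microscopy.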

[6] = pH 7.2
[7] = test system: KB-3-1 cells grown in Matrigel; assay: Cytotoxicity in three dimensional Matrigel culture, CellTiter-Glo; type: cell-based, human; conditions: KB-3-1, Matrigel
In short: (§2)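 Wells coated with 5 mg/mL Matrigel and gelled 30 min at 37 °C. Cells (1000/well) seeded over it in 2.5 mg/mL Matrigel and grown 1 day (single cells) or 4 days (spheroids). Test compound added as 1:3 serial dilutions in DMEM. Viability by CellTiter-Glo with 60 min lysis, run in triplicate.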

[8] = test system: CP.5 cells grown in Matrigel; assay: as above; type: cell-based, human; conditions: for IC50: CP.5, Matrigel
In short: as §2

[9] = test system: cisplatin-resistant cell lines; conditions: cited from earlier work
[10] = read-out: IC50 KB 3-1, solvent DMF, 72 h
[11] = read-out: IC50 KB CP.5, solvent DMF, 72 h
[12] = relative to parent KB-3-1 cells, monolayer (Table 1 data)
[13] = read-out: IC50 2D, KB-3-1, 2D culture (Table 2)
[14] = read-out: IC50 KB 3-1, solvent Saline, 72 h
[15] = read-out: IC50 2D, CP.5, 2D culture (Table 2)
[16] = read-out: IC50 KB CP.5, solvent Saline, 72 h
[17] = read-out: IC50 3D 1 Day, grown 1 day (single-cell suspension)
[18] = read-out: IC50 3D 4 Day, grown 4 days (spheroids)

Row | Compound | IC50 [1, 10] [µM] | IC50 [2, 11] [µM] | IC50 ([3]; solvent DMF) [µM] | resistance of CP.5 cells [2, 12] [fold] | resistance of CP20 cells [3] [fold] | IC50 [1, 13] [µM] | IC50 [1, 14] [µM] | IC50 [2, 15] [µM] | IC50 [2, 16] [µM] | IC50 ([3]; solvent Saline) [µM] | IC50 [7, 17] [µM] | IC50 [7, 18] [µM] | IC50 [8, 17] [µM] | IC50 [8, 18] [µM] | reduction in accumulation in cisplatin-resistant cells [9] | also measured
1 | CC1=CC(C)=[N+]2C1=Cc1ccc(CCC(=O)NCCNC(=O)OC(C)(C)C)n1[B-]2(F)F [BODIPY-Boc, tert-Butyl (2-(3-(5,5-Difluoro-7,9-dimethyl-5H-4λ^4,5λ^4-dipyrrolo[1,2-c:2′,1′-f][1,3,2]diazaborinin-3-yl)propanamido)ethyl)carbamate] | 86.7 ± 0.8 | 86.9 ± 4.4 | 53.6 ± 2.9 |  |  |  |  |  |  |  |  |  |  |  |  | reduction of accumulation in CP20 cells versus parent KB-3-1 cells [4]: unaffected; LogD (Distribution coefficient): 2.15 ± 0.023
2 | CC1=CC(C)=[N+]2C1=Cc1ccc(CCC(=O)NCCNC(=O)C3C[NH][Pt]([Cl])([Cl])[NH]3)n1[B-]2(F)F (stereo not drawn) [BODIPY-prop-Pt, [(2,3-Diamino-N-(2-(3-(5,5-difluoro-7,9-dimethyl-5H-4λ^4,5λ^4-dipyrrolo[1,2-c:2′,1′-f][1,3,2]diazaborinin-3-yl)propanamido)ethyl)propanamide)dichloroplatinum (II)]] | 21.5 ± 5.8 | 44.6 ± 2.7 | 192 ± 50.3 | 2 | 10 |  |  |  |  |  |  |  |  |  |  | γH2A.X foci ([5]; 50 μM): did so at 50 μM; LogD [6]: 0.66 ± 0.011
3 | N.N.[Cl][Pt][Cl] [Cisplatin, cis-[PtCl2(NH3)2]] | 1.8 ± 0.1 | 23.9 ± 5.3 | 125 ± 31.5 | 10 | 60 | 2.5 ± 0.1 | 2.5 ± 0.2 | 21 ± 2.8 | 25.1 ± 3.4 | > 100 | 4.5 ± 0.7 | 9.4 ± 0.7 | 22.9 ± 4.6 | 32.1 ± 6.9 | 50–75% | resistance of CP.5 cells ([2]; 2D (Table 2 data), relative to KB-3-1): 8.4 fold; resistance of CP.5 spheroids ([8]; 3D 4 day, relative to KB-3-1): 3.4 fold; γH2A.X foci / DNA damage response ([5]; 5 μM): strong DNA damage response
4 | NCCN.[Cl][Pt][Cl] [[PtCl2(en)]] | 1 ± 0.6 | 150 ± 11.8 | > 500 | 40 |  | 4.1 ± 0.2 | 2.7 ± 1.9 | 107 ± 10.9 | 94.9 ± 8.3 | > 100 | 21.4 ± 1 | 150 | 298 ± 21.8 | > 500 |  | γH2A.X foci / DNA damage response ([5]; 25 μM): strong DNA damage response
5 | [Pt(O,O′-cdbca)(NH3)2] [[^14C]carboplatin] |  |  |  |  |  |  |  |  |  |  |  |  |  |  | 50–75% | 
